According to ChEMBL document CHEMBL2163280 (J Med Chem, 2012):
Active and inactive are the calls of the source. The rule behind the calls is not given here.

Experiments:
[1] = Metabolic stability in rat liver microsomes assessed as unchanged parent compound at 1 uM after 60 mins; format: ADME, Microsome; details: read-out: Stability
[2] = Inhibition of opioid receptor at 10 uM
[3] = target: T1, Neuronal acetylcholine receptors; alpha-3/beta-4, alpha-5, beta-2 (Homo sapiens) (UniProt P17787+P30926+P32297+P30532); experiment: Agonist activity at alpha3beta4alpha5beta2 nACHR in human SH-SY5Y cells at 10 uM by 86Rb+ efflux assay; format: functional, cell-based
CYP2D6 [4] = target: T2, CYP2D6 (Homo sapiens, UniProt P10635); experiment: Inhibition of human liver microsome CYP2D6 using […] as substrate assessed as residual activity at 10 uM; format: ADME; details: human liver microsomes, probe burfuralol, read-out: Activity
How it was run: (§1)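 Human liver microsomes in a high-throughput multiple-CYP assay covering CYP1A2, 2B6, 2C9, 2C19, 2D6 and 3A4. Test compound at 1 and 10 μM; isoform activity expressed as % of control.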

CYP2C19 [5] = target: T3, CYP2C19 (Homo sapiens, UniProt P33261); experiment: Inhibition of human liver microsome CYP2C19 using mephenytoin as substrate assessed as residual activity at 1 uM; format: ADME; details: human liver microsomes, probe mephenytoin, read-out: Activity; how it was run: as §1
[6] = Metabolic stability in human liver microsomes assessed as unchanged parent compound at 1 uM after 60 mins; format: ADME, Microsome; details: read-out: Stability
How it was run: (§2)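 Test article incubated with human liver microsomes at 1 and 10 μM. Samples taken at 0, 15, 30 and 60 min, and parent remaining quantified by LC-MS/MS.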

Mus musculus [7] = experiment: Antidepressant activity in BALB/cJ mouse assessed as reduction in immobility at 1 mg/kg, ip measured after 30 mins post drug administration by forced swim test; format: functional, organism-based; design: dose 1 mg/kg
How it was run: (§3)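 Male BALB/cJ mice aged 8–10 weeks; drug given in injectable water by IP injection at 10 mL/kg. Thirty minutes later each mouse was placed in a glass cylinder of water at 23±1 °C, 12 cm deep. Immobility (floating) was scored over a 6 min trial. n = 9–10/group; ANOVA followed by Fisher's PLSD versus vehicle.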

CYP2B6 [8] = target: T4, CYP2B6 (Homo sapiens, UniProt P20813); experiment: Inhibition of human liver microsome CYP2B6 using bupropion as substrate assessed as residual activity at 10 uM; format: ADME; details: human liver microsomes, probe bupropion, read-out: Activity; how it was run: as §1
[9] = target: Neuronal acetylcholine receptor; alpha3/beta2 (Rattus norvegicus, UniProt P04757+P12390); experiment: Displacement of [3H]epibatidine from rat alpha3beta2 nACHR; format: protein-complex assay
[10] = Metabolic stability in rat liver microsomes assessed as unchanged parent compound at 10 uM after 60 mins; format: ADME, Microsome; details: read-out: Stability
[11] = Inhibition of sigma receptor at 10 uM
[12] = target: Acetylcholine receptor; alpha1/beta1/delta/gamma (Homo sapiens) (UniProt P02708+P07510+P11230+Q07001); experiment: Agonist activity at alpha1betagammadelta nACHR in human TE671/RD cells by 86Rb+ efflux assay; format: functional, cell-based
CYP3A4 [13] = target: T5, CYP3A4 (Homo sapiens, UniProt P08684); experiment: Inhibition of human liver microsome CYP3A4 using midazolam as substrate assessed as residual activity at 1 uM; format: ADME; details: human liver microsomes, probe midazolam, read-out: Activity; how it was run: as §1
CYP1A2 [14] = target: T6, CYP1A2 (Homo sapiens, UniProt P05177); experiment: Inhibition of human liver microsome CYP1A2 using phenacetin as substrate assessed as residual activity at 10 uM; format: ADME; details: human liver microsomes, probe phenacetin, read-out: Activity; how it was run: as §1
[15] = target: Neuronal acetylcholine receptor; alpha4/beta4 (Rattus norvegicus, UniProt P09483+P12392); experiment: Displacement of [3H]epibatidine from rat alpha4beta4 nACHR; format: protein-complex assay
CYP2C9 [16] = target: T7, CYP2C9 (Homo sapiens, UniProt P11712); experiment: Inhibition of human liver microsome CYP2C9 using diclofenac as substrate assessed as residual activity at 1 uM; format: ADME; details: human liver microsomes, probe diclofenac, read-out: Activity; how it was run: as §1
[17] = target: T1, Neuronal acetylcholine receptors; alpha-3/beta-4, alpha-5, beta-2 (Homo sapiens); experiment: Inhibition of alpha3beta4alpha5beta2 nACHR in human SH-SY5Y cells at 10 uM by 86Rb+ efflux assay; format: cell-based
CYP2C9 [18] = target: T7, CYP2C9; experiment: Inhibition of human liver microsome CYP2C9 using diclofenac as substrate assessed as residual activity at 10 uM; format: ADME; details: human liver microsomes, probe diclofenac, read-out: Activity; how it was run: as §1
[19] = Inhibition of histamine receptor at 10 uM
CYP3A4 [20] = target: T5, CYP3A4; experiment: Inhibition of human liver microsome CYP3A4 using midazolam as substrate assessed as residual activity at 10 uM; format: ADME; details: human liver microsomes, probe midazolam, read-out: Activity; how it was run: as §1
hERG (KCNH2) = hERG (KCNH2) (Homo sapiens, UniProt Q12809); experiment: Inhibition of human recombinant ERG expressed in HEK293 cells at 10 uM by fluorescence-based membrane potential analysis; format: cell-based; details: HEK293 cells expressing human recombinant ERG
How it was run: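 HEK293 cells stably expressing recombinant human hERG, read in a fluorescence-based membrane potential assay. Test compound at 10 μM, compared with a negative control.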

[21] = Inhibition of GABA receptor at 10 uM
[22] = Binding affinity to rat forebrain alpha7* nACHR at 10 uM
[23] = Plasma protein binding in mouse at 0.1 to 10 uM by equilibrium dialysis; format: ADME, cell-free; details: read-out: PPB (converted)
How it was run: (§4)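 Equilibrium dialysis against human or mouse plasma, with test compound at 0, 0.1, 1 and 10 μM; results expressed as mean percentage of compound bound to plasma proteins.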

[24] = Inhibition of dopamine receptor at 10 uM
[25] = target: Neuronal acetylcholine receptor; alpha2/beta4 (Rattus norvegicus, UniProt P12389+P12392); experiment: Displacement of [3H]epibatidine from rat alpha2beta4 nACHR; format: protein-complex assay
[26] = Displacement of [3H]epibatidine from rat forebrain alpha4beta2* nACHR
Mus musculus [27] = experiment: Antidepressant activity in BALB/cJ mouse assessed as reduction in immobility at 5 mg/kg, po measured after 30 mins post drug administration by forced swim test; format: functional, organism-based; design: dose 5 mg/kg
How it was run: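 Male BALB/cJ mice aged 8–10 weeks; drug given in injectable water by oral gavage at 10 mL/kg. Thirty minutes later each mouse was placed in water at 23±1 °C, 12 cm deep. Immobility time was recorded over a 6 min trial. n = 9–10/group; ANOVA followed by Fisher's PLSD.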

Liver microsomes [28] = experiment: Drug metabolism in rat liver microsomes assessed as unchanged parent compound at 1 to 10 uM; format: ADME, Microsome; details: TDE = time-dependent effect
CYP3A4 [29] = target: T5, CYP3A4; experiment: Inhibition of human liver microsome CYP3A4 using testosterone as substrate assessed as residual activity at 1 uM; format: ADME; details: human liver microsomes, probe testosterone, read-out: Activity; how it was run: as §1
[30] = Metabolic stability in human liver microsomes assessed as unchanged parent compound at 10 uM after 60 mins; format: ADME, Microsome; details: read-out: Stability
How it was run: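 Test article incubated with human liver microsomes at 1 μM and 10 μM; aliquots taken at 0, 15, 30 and 60 min and analysed by LC-MS/MS for remaining unchanged parent drug.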

[31] = Inhibition of serotonin receptor at 10 uM
CYP3A4 [32] = target: T5, CYP3A4; experiment: Inhibition of human liver microsome CYP3A4 using testosterone as substrate assessed as residual activity at 10 uM; format: ADME; details: human liver microsomes, probe testosterone, read-out: Activity; how it was run: as §1
CYP2C19 [33] = target: T3, CYP2C19; experiment: Inhibition of human liver microsome CYP2C19 using mephenytoin as substrate assessed as residual activity at 10 uM; format: ADME; details: human liver microsomes, probe mephenytoin, read-out: Activity; how it was run: as §1
[34] = Inhibition of muscarinic receptor at 10 uM
[35] = target: Neuronal acetylcholine receptor subunit alpha-7 (Rattus norvegicus, UniProt Q05941); experiment: Binding affinity to rat alpha7 nACHR […]
CYP2D6 [36] = target: T2, CYP2D6; experiment: Inhibition of human liver microsome CYP2D6 using bufuralol as substrate assessed as residual activity at 1 uM; format: ADME; details: human liver microsomes, probe bufuralol, read-out: Activity; how it was run: as §1
CYP2B6 [37] = target: T4, CYP2B6; experiment: Inhibition of human liver microsome CYP2B6 using bupropion as a substrate assessed as residual activity at 1 uM; format: ADME; details: human liver microsomes, probe bupropion, read-out: Activity; how it was run: as §1
[38] = Inhibition of adrenergic receptor at 10 uM
Mus musculus [39] = experiment: Antidepressant activity in BALB/cJ mouse assessed as reduction in immobility at 5 mg/kg, ip measured after 30 mins post drug administration by forced swim test; format: functional, organism-based; design: dose 5 mg/kg; how it was run: as §3
Liver microsomes [40] = experiment: Drug metabolism in human liver microsomes assessed as unchanged parent compound at 1 to 10 uM; format: ADME, Microsome; details: TDE = time-dependent effect; how it was run: as §2
CYP1A2 [41] = target: T6, CYP1A2; experiment: Inhibition of human liver microsome CYP1A2 using phenacetin as substrate assessed as residual activity at 1 uM; format: ADME; details: human liver microsomes, probe phenacetin, read-out: Activity; how it was run: as §1
[42] = Plasma protein binding in human at 0.1 to 10 uM by equilibrium dialysis; format: ADME, cell-free; details: read-out: PPB (converted); how it was run: as §4

T5 sequence (P08684 whole entry): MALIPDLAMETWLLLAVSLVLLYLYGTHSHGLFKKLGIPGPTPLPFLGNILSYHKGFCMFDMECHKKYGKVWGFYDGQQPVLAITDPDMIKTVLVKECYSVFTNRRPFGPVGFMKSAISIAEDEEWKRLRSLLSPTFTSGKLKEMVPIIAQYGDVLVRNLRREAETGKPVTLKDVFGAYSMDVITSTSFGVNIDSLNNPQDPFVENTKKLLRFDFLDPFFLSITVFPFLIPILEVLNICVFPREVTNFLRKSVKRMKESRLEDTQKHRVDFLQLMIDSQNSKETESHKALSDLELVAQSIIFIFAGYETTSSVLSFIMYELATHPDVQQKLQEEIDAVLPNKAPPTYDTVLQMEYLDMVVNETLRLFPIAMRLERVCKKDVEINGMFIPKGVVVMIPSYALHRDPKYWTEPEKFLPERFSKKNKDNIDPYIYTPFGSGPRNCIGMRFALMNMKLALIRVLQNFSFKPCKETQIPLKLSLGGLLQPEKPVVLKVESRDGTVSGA
T6 sequence (P05177 whole entry): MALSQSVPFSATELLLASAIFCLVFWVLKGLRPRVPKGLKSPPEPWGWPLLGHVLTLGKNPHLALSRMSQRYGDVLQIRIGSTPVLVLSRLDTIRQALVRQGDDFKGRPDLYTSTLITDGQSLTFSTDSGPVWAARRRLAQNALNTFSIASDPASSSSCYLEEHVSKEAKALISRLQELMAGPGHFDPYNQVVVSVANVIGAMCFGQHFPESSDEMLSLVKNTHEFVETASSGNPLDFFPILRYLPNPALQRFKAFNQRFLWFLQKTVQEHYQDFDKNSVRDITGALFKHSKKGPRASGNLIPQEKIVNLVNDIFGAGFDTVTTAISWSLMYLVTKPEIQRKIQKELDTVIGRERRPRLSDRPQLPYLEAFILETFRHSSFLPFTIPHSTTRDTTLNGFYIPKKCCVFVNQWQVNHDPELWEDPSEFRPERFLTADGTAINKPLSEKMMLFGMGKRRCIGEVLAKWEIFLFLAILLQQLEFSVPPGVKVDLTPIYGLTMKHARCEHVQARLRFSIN
T4 sequence (P20813 whole entry): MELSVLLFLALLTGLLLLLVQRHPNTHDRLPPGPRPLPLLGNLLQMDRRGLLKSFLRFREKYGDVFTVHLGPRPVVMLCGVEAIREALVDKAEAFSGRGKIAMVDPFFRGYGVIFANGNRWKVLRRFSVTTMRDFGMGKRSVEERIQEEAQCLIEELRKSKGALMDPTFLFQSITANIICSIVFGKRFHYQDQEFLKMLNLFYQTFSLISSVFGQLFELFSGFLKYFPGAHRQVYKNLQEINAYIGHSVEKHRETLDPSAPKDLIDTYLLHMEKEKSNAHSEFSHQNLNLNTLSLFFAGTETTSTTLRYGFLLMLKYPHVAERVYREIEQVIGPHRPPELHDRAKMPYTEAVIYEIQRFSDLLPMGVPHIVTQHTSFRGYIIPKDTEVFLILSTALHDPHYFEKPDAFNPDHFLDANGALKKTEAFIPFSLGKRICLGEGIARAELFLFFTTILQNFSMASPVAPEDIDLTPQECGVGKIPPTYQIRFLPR
T1 sequence (P17787 whole entry, looked up): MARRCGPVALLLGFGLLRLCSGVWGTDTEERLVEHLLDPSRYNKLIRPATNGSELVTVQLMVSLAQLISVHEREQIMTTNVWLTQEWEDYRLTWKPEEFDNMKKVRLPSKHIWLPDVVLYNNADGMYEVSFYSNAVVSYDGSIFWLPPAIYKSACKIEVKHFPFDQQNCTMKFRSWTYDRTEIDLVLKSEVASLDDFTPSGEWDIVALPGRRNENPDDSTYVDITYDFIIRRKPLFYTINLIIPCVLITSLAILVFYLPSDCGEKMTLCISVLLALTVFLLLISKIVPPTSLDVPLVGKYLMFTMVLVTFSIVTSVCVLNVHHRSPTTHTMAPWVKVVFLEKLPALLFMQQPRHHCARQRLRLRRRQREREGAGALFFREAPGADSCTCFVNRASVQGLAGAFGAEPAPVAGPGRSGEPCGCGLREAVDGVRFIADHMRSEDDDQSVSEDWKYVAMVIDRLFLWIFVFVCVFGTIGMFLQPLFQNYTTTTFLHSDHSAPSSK
T1 sequence (P30532 whole entry, looked up): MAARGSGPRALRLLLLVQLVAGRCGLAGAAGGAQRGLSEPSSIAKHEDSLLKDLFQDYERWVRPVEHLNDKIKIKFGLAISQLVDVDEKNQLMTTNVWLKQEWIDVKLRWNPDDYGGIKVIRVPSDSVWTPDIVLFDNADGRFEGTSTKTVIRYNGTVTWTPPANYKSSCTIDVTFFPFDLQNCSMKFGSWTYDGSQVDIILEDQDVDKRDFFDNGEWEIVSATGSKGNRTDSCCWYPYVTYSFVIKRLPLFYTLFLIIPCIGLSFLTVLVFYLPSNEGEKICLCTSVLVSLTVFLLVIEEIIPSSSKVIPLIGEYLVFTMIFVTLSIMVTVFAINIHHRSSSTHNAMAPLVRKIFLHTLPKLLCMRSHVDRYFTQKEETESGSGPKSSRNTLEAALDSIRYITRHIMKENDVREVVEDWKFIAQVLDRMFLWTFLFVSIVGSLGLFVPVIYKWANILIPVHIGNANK
T1 sequence (P30926 whole entry, looked up): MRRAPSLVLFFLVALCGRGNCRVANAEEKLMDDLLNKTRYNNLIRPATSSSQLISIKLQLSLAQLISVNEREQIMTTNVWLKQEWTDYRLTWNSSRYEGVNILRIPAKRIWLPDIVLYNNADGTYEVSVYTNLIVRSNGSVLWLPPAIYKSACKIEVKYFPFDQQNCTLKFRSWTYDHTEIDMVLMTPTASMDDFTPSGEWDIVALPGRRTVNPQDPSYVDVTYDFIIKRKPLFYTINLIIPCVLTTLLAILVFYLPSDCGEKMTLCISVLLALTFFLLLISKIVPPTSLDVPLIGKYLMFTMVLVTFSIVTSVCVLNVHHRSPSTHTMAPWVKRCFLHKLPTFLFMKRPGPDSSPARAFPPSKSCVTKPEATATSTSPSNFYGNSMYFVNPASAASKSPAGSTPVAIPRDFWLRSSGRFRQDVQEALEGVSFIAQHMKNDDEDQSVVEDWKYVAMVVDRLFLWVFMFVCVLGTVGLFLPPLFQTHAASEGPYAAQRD
T1 sequence (P32297 whole entry, looked up): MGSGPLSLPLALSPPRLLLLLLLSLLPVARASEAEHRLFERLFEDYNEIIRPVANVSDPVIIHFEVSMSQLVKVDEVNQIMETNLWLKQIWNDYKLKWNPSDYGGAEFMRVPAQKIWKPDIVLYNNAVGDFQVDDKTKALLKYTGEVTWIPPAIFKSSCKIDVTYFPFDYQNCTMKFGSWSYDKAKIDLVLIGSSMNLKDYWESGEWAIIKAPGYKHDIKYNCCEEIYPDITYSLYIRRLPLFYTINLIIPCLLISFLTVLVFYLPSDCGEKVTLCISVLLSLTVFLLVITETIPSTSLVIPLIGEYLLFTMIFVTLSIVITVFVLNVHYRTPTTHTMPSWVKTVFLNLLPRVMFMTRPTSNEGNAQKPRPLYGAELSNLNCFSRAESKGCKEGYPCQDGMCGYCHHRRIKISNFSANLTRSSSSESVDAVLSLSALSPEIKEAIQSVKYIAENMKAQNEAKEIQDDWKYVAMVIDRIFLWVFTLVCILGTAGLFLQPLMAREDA
T2 sequence (P10635 whole entry, canonical isoform): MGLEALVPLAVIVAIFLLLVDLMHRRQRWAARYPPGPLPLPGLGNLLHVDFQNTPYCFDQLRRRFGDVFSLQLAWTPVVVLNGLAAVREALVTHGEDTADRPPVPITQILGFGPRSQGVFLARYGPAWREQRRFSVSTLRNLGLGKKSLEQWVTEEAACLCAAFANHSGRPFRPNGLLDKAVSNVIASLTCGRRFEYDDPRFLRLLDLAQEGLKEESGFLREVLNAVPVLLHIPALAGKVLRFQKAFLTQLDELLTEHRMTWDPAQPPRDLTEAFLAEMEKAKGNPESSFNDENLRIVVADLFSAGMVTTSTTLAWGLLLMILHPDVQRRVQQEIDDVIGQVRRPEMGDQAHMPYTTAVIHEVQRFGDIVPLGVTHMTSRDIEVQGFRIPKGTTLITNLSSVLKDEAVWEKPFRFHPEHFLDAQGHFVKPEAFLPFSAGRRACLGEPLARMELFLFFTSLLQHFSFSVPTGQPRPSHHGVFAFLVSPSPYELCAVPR
T3 sequence (P33261 whole entry): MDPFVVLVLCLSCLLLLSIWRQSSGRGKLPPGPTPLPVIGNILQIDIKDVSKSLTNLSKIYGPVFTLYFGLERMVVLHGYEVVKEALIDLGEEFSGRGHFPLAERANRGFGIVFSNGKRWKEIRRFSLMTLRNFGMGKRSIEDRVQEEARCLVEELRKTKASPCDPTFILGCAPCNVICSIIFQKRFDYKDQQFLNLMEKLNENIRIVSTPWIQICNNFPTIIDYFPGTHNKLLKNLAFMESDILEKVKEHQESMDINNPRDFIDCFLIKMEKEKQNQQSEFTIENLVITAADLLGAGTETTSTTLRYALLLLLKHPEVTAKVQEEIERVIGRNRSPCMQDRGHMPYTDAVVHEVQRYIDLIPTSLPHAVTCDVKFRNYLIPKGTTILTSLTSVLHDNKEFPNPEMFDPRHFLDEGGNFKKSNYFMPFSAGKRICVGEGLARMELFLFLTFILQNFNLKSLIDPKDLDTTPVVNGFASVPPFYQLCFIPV
T7 sequence (P11712 whole entry): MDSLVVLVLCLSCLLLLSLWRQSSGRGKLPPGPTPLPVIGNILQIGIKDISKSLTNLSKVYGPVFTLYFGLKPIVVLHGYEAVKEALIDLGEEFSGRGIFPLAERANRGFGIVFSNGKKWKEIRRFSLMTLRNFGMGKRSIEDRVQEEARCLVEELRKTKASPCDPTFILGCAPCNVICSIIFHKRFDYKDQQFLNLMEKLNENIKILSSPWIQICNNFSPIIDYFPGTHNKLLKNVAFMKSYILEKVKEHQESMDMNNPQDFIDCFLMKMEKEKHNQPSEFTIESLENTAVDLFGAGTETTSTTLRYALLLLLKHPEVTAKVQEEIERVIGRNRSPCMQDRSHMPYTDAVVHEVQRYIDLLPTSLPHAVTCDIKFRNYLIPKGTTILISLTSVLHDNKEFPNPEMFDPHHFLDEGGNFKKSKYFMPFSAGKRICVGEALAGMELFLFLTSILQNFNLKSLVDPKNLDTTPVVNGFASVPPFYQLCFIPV

Cc1cc(OC[C@@H]2CCN2)on1
remaining at 1 h, 1 µM [1]: 67.5%
inhibition [2]: > 50%
Efficacy [3]: 120%
activity at 10 µM (CYP2D6 [4]): < 70%
activity at 1 µM (CYP2C19 [5]): < 70%
remaining at 1 h, 1 µM [6]: 53.4%
Activity (Mus musculus [7]): Active
activity at 10 µM (CYP2B6 [8]): < 70%
Ki [9]: 8.7 nM
remaining at 1 h, 10 µM [10]: 73.7%
inhibition [11]: > 50%
Activity [12]: inactive
activity at 1 µM (CYP3A4 [13]): < 70%
activity at 10 µM (CYP1A2 [14]): < 70%
Ki [15]: 86 nM
activity at 1 µM (CYP2C9 [16]): < 70%
Efficacy [17]: > 70%
activity at 10 µM (CYP2C9 [18]): < 70%
inhibition [19]: > 50%
activity at 10 µM (CYP3A4 [20]): < 70%
inhibition at 10 µM (hERG (KCNH2)): 0%
inhibition [21]: > 50%
Ki [22]: 6.79 µM
fraction unbound at up to 10 µM [23]: 0.871
inhibition [24]: > 50%
Ki [25]: 311 nM
Ki [26]: 12 nM
Activity (Mus musculus [27]): Active
Drug metabolism (Liver microsomes [28]): tde
activity at 1 µM (CYP3A4 [29]): < 70%
remaining at 1 h, 10 µM [30]: 67.2%
inhibition [31]: > 50%
activity at 10 µM (CYP3A4 [32]): < 70%
activity at 10 µM (CYP2C19 [33]): < 70%
inhibition [34]: > 50%
Ki [35]: 2890 nM
activity at 1 µM (CYP2D6 [36]): < 70%
activity at 1 µM (CYP2B6 [37]): < 70%
inhibition [38]: > 50%
Activity (Mus musculus [39]): Active
Drug metabolism (Liver microsomes [40]): tde
activity at 1 µM (CYP1A2 [41]): < 70%
fraction unbound at up to 10 µM [42]: 0.918
